{
  "source": "ChEMBL document CHEMBL4130403",
  "about": "“Thermoactinoamide A, an Antibiotic Lipophilic Cyclopeptide from the Icelandic Thermophilic Bacterium Thermoactinomyces vulgaris” (2017)",
  "key": {"Escherichia coli [1]": {"system": "Escherichia coli", "experiment": "Antibacterial activity against Escherichia coli ATCC 8739 up to 140 uM measured after overnight incubation", "assay_type": "functional, organism-based", "summary_of_the_method": "(§1)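 Liquid growth inhibition in 96-well microplates. Each strain was precultured overnight in Luria Bertoni at 37 °C with stirring, then diluted to 0.03 OD at 620 nm. 200 μL of this suspension was added to wells holding 2-fold serial dilutions of peptide. Plates were incubated overnight at 34 °C with shaking at 450 rpm and read at 620 nm. MIC, run in triplicate, is the lowest concentration giving complete growth inhibition.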"}, "Bacillus cereus [2]": {"system": "Bacillus cereus", "experiment": "Antibacterial activity against Bacillus cereus ATCC 14579 up to 140 uM measured after overnight incubation", "assay_type": "functional, organism-based", "summary_of_the_method": "as §1"}, "Klebsiella pneumoniae [3]": {"system": "Klebsiella pneumoniae", "experiment": "Antibacterial activity against Klebsiella pneumoniae ATCC 11296 up to 140 uM measured after overnight incubation", "assay_type": "functional, organism-based", "conditions": "Klebsiella pneumoniae subsp. ozaenae", "summary_of_the_method": "as §1"}, "Staphylococcus aureus": {"system": "Staphylococcus aureus", "experiment": "Antibacterial activity against Staphylococcus aureus ATCC 6538 measured after overnight incubation", "assay_type": "functional", "summary_of_the_method": "as §1"}, "Enterococcus faecalis [4]": {"system": "Enterococcus faecalis", "experiment": "Antibacterial activity against Enterococcus faecalis ATCC 29212 up to 140 uM measured after overnight incubation", "assay_type": "functional, organism-based", "summary_of_the_method": "as §1"}, "Pseudomonas aeruginosa [5]": {"system": "Pseudomonas aeruginosa", "experiment": "Antibacterial activity against Pseudomonas aeruginosa ATCC 13388 up to 140 uM measured after overnight incubation", "assay_type": "functional, organism-based", "summary_of_the_method": "as §1"}, "Escherichia coli [6]": {"system": "Escherichia coli", "experiment": "Antibacterial activity against Escherichia coli ATCC 8739 measured after overnight incubation", "assay_type": "functional", "summary_of_the_method": "as §1"}, "Klebsiella pneumoniae [7]": {"system": "Klebsiella pneumoniae", "experiment": "Antibacterial activity against Klebsiella pneumoniae ATCC 11296 measured after overnight incubation", "assay_type": "functional, Klebsiella pneumoniae subsp. ozaenae", "summary_of_the_method": "as §1"}, "Enterococcus faecalis [8]": {"system": "Enterococcus faecalis", "experiment": "Antibacterial activity against Enterococcus faecalis ATCC 29212 measured after overnight incubation", "assay_type": "functional", "summary_of_the_method": "as §1"}, "Pseudomonas aeruginosa [9]": {"system": "Pseudomonas aeruginosa", "experiment": "Antibacterial activity against Pseudomonas aeruginosa ATCC 13388 measured after overnight incubation", "assay_type": "functional, organism-based", "summary_of_the_method": "(§2)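 Broth microdilution (liquid growth inhibition) in 96-well plates. Overnight Luria Bertoni preculture from one colony at 37 °C with stirring, adjusted to OD620 0.03; 200 μL suspension added to 2-fold serial dilutions of peptide. Plates incubated overnight at 34 °C with shaking (450 rpm), read at OD620. MIC = lowest concentration giving complete growth inhibition; triplicate; gentamicin positive control.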"}, "Bacillus cereus [10]": {"system": "Bacillus cereus", "experiment": "Antibacterial activity against Bacillus cereus ATCC 14579 measured after overnight incubation", "assay_type": "functional, organism-based", "summary_of_the_method": "as §2"}},
  "note": "Activity calls are given as the source filed them. The rule behind the calls is not given here.",
  "data": [
    {"molecule": "CC[C@H](C)[C@H]1NC(=O)[C@H](CC(C)C)NC(=O)[C@@H](CC(C)C)NC(=O)[C@H](CC(C)C)NC(=O)[C@H](C(C)C)NC(=O)[C@@H](Cc2ccc(O)cc2)NC1=O", "values": [
      {"measurement": "Activity", "setting": "Escherichia coli [1]", "value": "inactive"},
      {"measurement": "Activity", "setting": "Bacillus cereus [2]", "value": "inactive"},
      {"measurement": "Activity", "setting": "Klebsiella pneumoniae [3]", "value": "inactive"},
      {"measurement": "MIC", "setting": "Staphylococcus aureus", "value": 35, "unit": "µM"},
      {"measurement": "Activity", "setting": "Enterococcus faecalis [4]", "value": "inactive"},
      {"measurement": "Activity", "setting": "Pseudomonas aeruginosa [5]", "value": "inactive"}
    ]},
    {"molecule": "O=C(N[C@H](CO)[C@H](O)c1ccc([N+](=O)[O-])cc1)C(Cl)Cl", "note": "[CHLORAMPHENICOL]", "values": [
      {"measurement": "MIC", "setting": "Escherichia coli [6]", "value": 19.3, "unit": "µM"},
      {"measurement": "MIC", "setting": "Klebsiella pneumoniae [7]", "value": 3.17, "unit": "µM"}
    ]},
    {"molecule": "CC1(C)S[C@@H]2[C@H](NC(=O)[C@H](N)c3ccccc3)C(=O)N2[C@H]1C(=O)O", "note": "[AMPICILLIN]", "values": [
      {"measurement": "MIC", "setting": "Enterococcus faecalis [8]", "value": 4.59, "unit": "µM"},
      {"measurement": "MIC", "setting": "Staphylococcus aureus", "value": 0.11, "unit": "µM"}
    ]},
    {"molecule": "GENTAMICIN", "values": [
      {"measurement": "MIC", "setting": "Pseudomonas aeruginosa [9]", "value": 10.5, "unit": "µM"},
      {"measurement": "MIC", "setting": "Bacillus cereus [10]", "value": 17.2, "unit": "µM"}
    ]}
  ]
}
